Each structure is given as a SMILES string.

System in one data set: not listed separately
The data set is described as follows: pKa value was determined. Type of data set: physicochemical.
Conditions: not given
Consider `CONC(=O)Nc1ccc(-c2sc3c(c2CN(C)Cc2ccccc2)c(=O)n(-c2ccccc2)c(=O)n3Cc2c(F)cccc2F)cc1` [SUFUGOLIX], for which the pKa – broadly, the negative logarithm of the acid dissociation constant – was determined as 5.

A further data set has as its target T1, Gonadotropin-releasing hormone receptor (Rattus norvegicus, UniProt P30969).
T1 sequence (P30969 whole entry): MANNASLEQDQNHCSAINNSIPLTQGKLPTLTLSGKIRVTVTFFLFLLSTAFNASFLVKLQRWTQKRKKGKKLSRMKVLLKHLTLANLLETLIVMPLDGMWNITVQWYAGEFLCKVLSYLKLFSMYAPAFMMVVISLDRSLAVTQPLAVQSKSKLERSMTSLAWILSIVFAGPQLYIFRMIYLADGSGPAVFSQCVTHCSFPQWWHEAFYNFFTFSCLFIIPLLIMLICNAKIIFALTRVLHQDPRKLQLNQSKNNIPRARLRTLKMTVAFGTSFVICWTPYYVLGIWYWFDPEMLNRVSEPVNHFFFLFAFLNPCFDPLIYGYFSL
As to the kind of experiment: Binding affinity towards rat Gonadotropin-releasing hormone receptor.
Conditions: not given
As for `Cc1cc(-c2c(OCC[C@@H]3CCN3)c3cc(C(=O)Nc4ccncn4)c(Cl)cc3[nH]c2=O)cc(C)c1C`, the IC50 (in general, the concentration at which inhibition is half-maximal) was found to be 4 nM.

Another data set addresses T2, Gonadotropin-releasing hormone receptor (Homo sapiens, UniProt P30968).
T2 sequence (P30968 whole entry): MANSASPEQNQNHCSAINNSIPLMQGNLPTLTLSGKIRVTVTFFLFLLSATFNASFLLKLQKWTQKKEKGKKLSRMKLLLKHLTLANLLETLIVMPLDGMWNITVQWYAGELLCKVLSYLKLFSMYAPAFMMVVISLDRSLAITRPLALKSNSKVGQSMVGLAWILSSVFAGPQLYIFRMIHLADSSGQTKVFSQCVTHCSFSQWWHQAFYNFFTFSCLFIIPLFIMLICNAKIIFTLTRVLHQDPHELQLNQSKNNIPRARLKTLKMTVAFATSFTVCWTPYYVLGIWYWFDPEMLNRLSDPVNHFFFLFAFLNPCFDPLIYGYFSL
The data set is described as follows: Binding affinity towards human gonadotropin-releasing hormone receptor.
Conditions: not given
In short, it runs like this: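 Cloned human GnRH receptor stably expressed in HEK293 cells, binding measured in a 96-well filtration format. Results expressed as Ki. Key compounds were run in 3–8 independent experiments.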
Take `CCN(CC)CCN(C)Cc1c(-c2ccc([N+](=O)[O-])cc2)sc2c1c(=O)n(-c1ccccc1)c(=O)n2Cc1c(F)cccc1F`: the Ki – broadly, the equilibrium dissociation constant of an inhibitor or competing ligand from its target – stood at 76 nM.

`CCNc1ccc(-c2sc3c(c2CN(C)Cc2ccccc2)c(=O)n(-c2ccccc2)c(=O)n3Cc2c(F)cccc2F)cc1`: the affinity corresponds to a Ki of 11 nM.

The compound `CN(CCc1ccccn1)Cc1c(-c2ccc([N+](=O)[O-])cc2)sc2c1c(=O)n(-c1ccccc1)c(=O)n2Cc1c(F)cccc1F` gave a Ki of 0.6 nM.

In turn, `CC(C)CC(N)C(=O)Nc1ccc(-c2sc3c(c2CN(C)Cc2ccccc2)c(=O)n(-c2ccccc2)c(=O)n3Cc2c(F)cccc2F)cc1` (single isomer, unassigned) came in with a Ki of 58 nM.

As for `CN(Cc1ccccc1)Cc1c(-c2ccc(NC(=O)C(F)(F)F)cc2)sc2c1c(=O)n(-c1ccccc1)c(=O)n2Cc1c(F)cccc1F`, affinity was put at a Ki of 16 nM.

As to `CN(Cc1ccccc1)Cc1c(-c2ccc([N+](=O)[O-])cc2)sc2c1c(=O)n(-c1ccccc1)c(=O)n2Cc1c(F)cccc1F`, the affinity corresponds to a Ki of 180 nM.

In turn, `CC(=O)Nc1ccc(-c2sc3c(c2CN(C)Cc2ccccc2)c(=O)n(-c2ccccc2)c(=O)n3Cc2c(F)cccc2F)cc1` returned a Ki of 4.1 nM.

`CC(C)Nc1ccc(-c2sc3c(c2CN(C)Cc2ccccc2)c(=O)n(-c2ccccc2)c(=O)n3Cc2c(F)cccc2F)cc1` gave a Ki of 88 nM.

In turn, `CN(CCc1ccccc1)Cc1c(-c2ccc([N+](=O)[O-])cc2)sc2c1c(=O)n(-c1ccccc1)c(=O)n2Cc1c(F)cccc1F` gave a Ki of 170 nM.

`CN(Cc1ccccc1)Cc1c(-c2ccc(N(C)C)cc2)sc2c1c(=O)n(-c1ccccc1)c(=O)n2Cc1c(F)cccc1F` came in with an inhibition constant (Ki) of 61 nM.

Take `CN(Cc1ccccc1)Cc1c(-c2ccc(NC(=O)CCN)cc2)sc2c1c(=O)n(-c1ccccc1)c(=O)n2Cc1c(F)cccc1F`: the inhibition constant (Ki) came out at 360 nM.

`COCCN(C)Cc1c(-c2ccc([N+](=O)[O-])cc2)sc2c1c(=O)n(-c1ccccc1)c(=O)n2Cc1c(F)cccc1F`: the Ki was 170 nM.

Take `CN(Cc1ccccc1)Cc1c(-c2ccc(NC(=O)CN)cc2)sc2c1c(=O)n(-c1ccccc1)c(=O)n2Cc1c(F)cccc1F`: the affinity corresponds to a Ki of 150 nM.

`CC(C)C(=O)Nc1ccc(-c2sc3c(c2CN(C)Cc2ccccc2)c(=O)n(-c2ccccc2)c(=O)n3Cc2c(F)cccc2F)cc1` returned a Ki of 2.9 nM.

Turning to `C[C@H](N)C(=O)Nc1ccc(-c2sc3c(c2CN(C)Cc2ccccc2)c(=O)n(-c2ccccc2)c(=O)n3Cc2c(F)cccc2F)cc1`, the Ki was found to be 43 nM.

In turn, `CN(C)Cc1c(-c2ccc([N+](=O)[O-])cc2)sc2c1c(=O)n(-c1ccccc1)c(=O)n2Cc1c(F)cccc1F` yielded a Ki of 640 nM.

Regarding `CCCCN(C)Cc1c(-c2ccc([N+](=O)[O-])cc2)sc2c1c(=O)n(-c1ccccc1)c(=O)n2Cc1c(F)cccc1F`, affinity was put at a Ki of 270 nM.

Compound `CN(Cc1ccccn1)Cc1c(-c2ccc([N+](=O)[O-])cc2)sc2c1c(=O)n(-c1ccccc1)c(=O)n2Cc1c(F)cccc1F` yielded an inhibitory constant (Ki) of 9 nM.

For `CN(Cc1ccccc1)Cc1c(-c2ccc(N)cc2)sc2c1c(=O)n(-c1ccccc1)c(=O)n2Cc1c(F)cccc1F`, the Ki was determined as 36 nM.

For the compound `CC(C)CNc1ccc(-c2sc3c(c2CN(C)Cc2ccccc2)c(=O)n(-c2ccccc2)c(=O)n3Cc2c(F)cccc2F)cc1`, the Ki amounted to 17 nM.

In turn, `O=c1c2c(CN3CCNCC3)c(-c3ccc([N+](=O)[O-])cc3)sc2n(Cc2c(F)cccc2F)c(=O)n1-c1ccccc1` had a Ki of 460 nM.

`CN(Cc1ccccc1)Cc1c(-c2ccc(NC(=O)CCCN)cc2)sc2c1c(=O)n(-c1ccccc1)c(=O)n2Cc1c(F)cccc1F`: the Ki is 300 nM.

System in a further data set: not listed separately
The data set is described as follows: Partition coefficient (logP). Type of data set: physicochemical. The note with it: octanol/water.
On to `CONC(=O)Nc1ccc(-c2sc3c(c2CN(C)Cc2ccccc2)c(=O)n(-c2ccccc2)c(=O)n3Cc2c(F)cccc2F)cc1` [SUFUGOLIX], for which the logP (commonly a log measure of how a compound divides between an organic and an aqueous phase) came out at 6.5.

The record behind these values is ChEMBL document CHEMBL1136304, “Synthesis and structure-activity relationships of thieno[2,3-d]pyrimidine-2,4-dione derivatives as potent GnRH receptor antagonists” (Bioorg Med Chem Lett, 2003).
